# Compound activity from PubChem.
# Cl transport mod – modulates chloride dependent transport by human KCC2 | B-score of Tl+ flux slope (higher = more flux/activation; lower = inhibition) at 10 µM | actives 2.2% (n = 190,000) | AID 1456 | KCC2 cells, thallium flux FluoZin-2 fluorescence;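 active = thallium flux slope and its plate-corrected score both differing from the plate sample mean at a set confidence after two filtering rounds, in either direction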;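 note: slope of fluorescence scaled to starting intensity during 10 to 20 s after thallium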
# KCNQ1 block – inhibitors of human KCNQ1 potassium channel. P51787. CHO-K1 KCNQ1, FluxOR thallium flux fluorescence; active compounds read high. B-score at 10 µM. actives 1.3% (n = 310,000). AID 2642;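 active = compounds whose thallium flux B-score, printed positive for inhibition, exceeds three library SD while starting fluorescence stays within three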;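 note: channel opened by potassium depolarization with thallium stimulus after 20 min compound exposure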
# KCNQ1 act – potentiators or activators of human KCNQ1 potassium channel | P51787 | CHO-K1 KCNQ1, thallium flux FluxOR fluorescence; active compounds read high | B-score at 10 µM | actives 0.35% (n = 310,000) | AID 2648;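 active = fluorescence ratio B-score, a plate-corrected score, at least three library SD, with initial intensity B-score within 5 SD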
#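 Assay system: CHO-K1 cells stably expressing KCNQ1. Medium: assay buffer for compound exposure, DMSO matched across wells. Timing: 37 °C overnight plating, 90-min dark dye load, 20-min compound pretreatment. Signal: kinetic FluxOR fluorescence, 10 s baseline plus 110 s post-stimulus.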
# SUMO Mot1 rescue – SUMOylation pathway inhibition by Mot1-301 growth rescue; AID 2716; growth rescue, % at 18.8 µM; actives 1% (n = 320,000); S. cerevisiae Mot1-301 growth rescue, ATP luminescence, 38.5C; percent above DMSO median, 100 means doubled;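 active = every valid replicate shows activation above 250% relative to neutral control wells; inactive = the rest, any valid replicate at or below 250%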;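 note: OY570 slx delta 5 strain wells were the positive control but not used for scaling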
# AI-2 QS modul – Vibrio harveyi AI-2 quorum sensing modulation; activity change, % at 7.5 µM; AID 2094; Vibrio harveyi JMH597 AI-2 luminescence/OD600 ratio, 9 h; active compounds read low; strain lacks LuxN and CqsS sensors; 0 = neutral-control median; actives 0.4% (n = 300,000); in the data active = activity change below about -75%, passing the limit was not always enough;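 note: luminescence divided by OD600 gain over 9 h not by final OD600 alone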
# hERG rescue – hERG (human) protection from proarrhythmic block | actives 0.51% (n = 310,000) | Q12809 | activation (rescue from dofetilide block), less the hit threshold, % at 10 µM | CHO-hERG, FluxOR thallium flux, dofetilide IC70 present;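 active = activation above the mean of controls blocked by dofetilide plus 5 SD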;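 note: thallium influx through hERG after potassium depolarization seen as dye fluorescence rise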
# Target sequence (Q12809 whole entry, looked up): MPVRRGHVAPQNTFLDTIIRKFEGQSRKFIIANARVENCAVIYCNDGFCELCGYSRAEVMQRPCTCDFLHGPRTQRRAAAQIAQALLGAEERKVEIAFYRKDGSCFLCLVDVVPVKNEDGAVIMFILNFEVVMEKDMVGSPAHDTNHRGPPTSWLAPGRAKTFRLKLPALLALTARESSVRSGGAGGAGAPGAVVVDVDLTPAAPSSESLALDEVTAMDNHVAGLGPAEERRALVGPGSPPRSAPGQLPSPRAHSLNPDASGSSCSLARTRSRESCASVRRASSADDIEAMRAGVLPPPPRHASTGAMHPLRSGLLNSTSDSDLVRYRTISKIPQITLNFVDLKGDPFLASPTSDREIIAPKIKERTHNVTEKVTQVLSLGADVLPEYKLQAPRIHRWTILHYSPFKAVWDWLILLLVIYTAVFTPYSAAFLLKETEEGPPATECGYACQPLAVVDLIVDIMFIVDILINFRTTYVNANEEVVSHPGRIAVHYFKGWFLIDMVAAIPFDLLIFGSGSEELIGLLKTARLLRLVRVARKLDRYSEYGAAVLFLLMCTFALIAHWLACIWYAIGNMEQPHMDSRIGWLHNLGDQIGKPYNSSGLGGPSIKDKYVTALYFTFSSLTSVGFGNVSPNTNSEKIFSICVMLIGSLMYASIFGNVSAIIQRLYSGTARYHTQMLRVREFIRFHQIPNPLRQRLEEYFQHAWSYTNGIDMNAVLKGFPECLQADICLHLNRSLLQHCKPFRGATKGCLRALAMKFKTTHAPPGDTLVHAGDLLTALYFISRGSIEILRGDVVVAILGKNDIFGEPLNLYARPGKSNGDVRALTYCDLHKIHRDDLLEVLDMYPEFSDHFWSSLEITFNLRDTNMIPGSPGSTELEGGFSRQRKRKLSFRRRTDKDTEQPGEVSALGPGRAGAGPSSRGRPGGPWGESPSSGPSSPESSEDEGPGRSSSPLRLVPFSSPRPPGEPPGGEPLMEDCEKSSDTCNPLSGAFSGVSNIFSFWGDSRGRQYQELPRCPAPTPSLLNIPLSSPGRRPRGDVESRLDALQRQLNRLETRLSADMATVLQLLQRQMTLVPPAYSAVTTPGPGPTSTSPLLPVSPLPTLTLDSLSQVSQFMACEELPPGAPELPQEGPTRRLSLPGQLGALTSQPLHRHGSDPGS
# KCNQ1 block val – reconfirmed blocker of the human KCNQ1 potassium channel; shares compounds with KCNQ1 block; KCNQ1 cell line, FluxOR thallium flux fluorescence; inhibition, % at 10 µM; actives 93% (n = 1,600); AID 588353;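 active = primary screen active, with duplicate mean exceeding buffer control mean plus 3 SD of buffer wells, cut at about 28% in these data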;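 note: 0% = buffer control ratio and 100% = XE991 inhibitor control ratio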
# CHO Tl flux – counter-screen for KCNQ1 inhibitors: effect in parental CHO cells | actives 21% (n = 1,600) | parental CHO-K1, FluxOR thallium flux fluorescence ratio; active compounds read low; zero means no signal rise above baseline | fluorescence ratio (Tl flux) at 10 µM | shares compounds with KCNQ1 block;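 active = mean of duplicate thallium-flux fluorescence ratios in parental host cells more than 5 SD below the buffer control mean, cut at about 0.38 in these data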;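 note: ratio is peak minus minimum fluorescence divided by baseline fluorescence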
# KCNQ1 ephys val – blocks human KCNQ1 current in automated patch clamp; shares compounds with KCNQ1 block; calls only at 10 µM; KCNQ1-CHO cells; actives 20% (n = 490); AID 624120;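 active = KCNQ1 current drop exceeding 3 SD of negative control wells, seen in both duplicate runs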;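 note: steady state current during a 2 s step from -80 to +40 mV; negative values mean current inhibition and positive values mean potentiation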
# KCNQ2 inh – KCNQ1 inhibitor that also blocks rat KCNQ2 channel. shares compounds with KCNQ1 block. KCNQ2 cells, FluxOR thallium flux fluorescence. inhibition, % at 10 µM. actives 71% (n = 1,600). AID 651746;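 active = mean percent inhibition of the KCNQ2 thallium signal more than 5 SD above the buffer-only control wells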;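 note: KCNQ2 expressed in CHO cells; 0% = buffer control wells and 100% = XE-991 inhibitor control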
# KCNQ1-KCNE1 inh – human KCNQ1/KCNE1 inhibition in KCNQ1 specificity screen. KCNQ1/KCNE1 cells, FluxOR thallium flux fluorescence. actives 77% (n = 1,600). shares compounds with KCNQ1 block. inhibition, % at 10 µM;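 active = mean percent inhibition of duplicate wells above the buffer-only control mean plus 3 SD of those controls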;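 note: 0% = buffer only wells and 100% = XE-991 inhibitor control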
# Numbers without * were called inactive; i = inactive; nt = no result shown; + = active, no number. Only some compounds are listed: those with a hit (about 4.2% of all), similar ones and a draw of the others.
SMILES,Cl transport mod,KCNQ1 block,KCNQ1 act,SUMO Mot1 rescue,AI-2 QS modul,hERG rescue,KCNQ1 block val,CHO Tl flux,KCNQ1 ephys val,KCNQ2 inh,KCNQ1-KCNE1 inh
COc1ccc(C(C)=O)cc1CSc1nncn1C,1.4,8*,i,2,10,-4,64*,0.43,nt,60%*,35%*
CCC(C)n1c(SCC(=O)NC2CCS(=O)(=O)C2)nc2ccccc2c1=O (stereo not given),nt,i,i,-4,19,-12,nt,nt,nt,nt,nt
Cc1ccccc1Nc1nc(NCc2ccco2)c2ccccc2n1,-0.77,14*,i,-16,-11,-25,162*,0.37*,nt,115%*,+
COCC(C)N1C(=O)Cc2c1nc(N)c1c(N)nc(N3CCN(c4ccccc4F)CC3)c(C#N)c21 (stereo not given),-1.3,6*,i,4,-4,-22,152*,0.49,i,i,+
COc1ccc(N2CCc3c(C)nc4c(OC)cc(OC)cc4c32)cc1,-2,6*,i,171,22,-32,0,0.51,nt,i,i
Cc1ccccc1CN1C(=O)/C(=C\c2ccc(C(=O)NCCN3CCOCC3)cc2)Sc2ccccc21,nt,i,i,25,-7,-13,nt,nt,nt,nt,nt
COc1ccc(-c2nc(-c3ccc(NC(=O)c4ccncc4)cc3)no2)cc1OC,-0.38,12*,i,7,23,-10,0,0.48,nt,71%*,i
CN(CC(=O)Nc1cccc(S(=O)(=O)N2CCOCC2)c1)CC(=O)Nc1ccc(Cl)c(C(F)(F)F)c1,nt,8*,i,8,7,-27,118*,0.43,i,93%*,54%*
CC1(C)CC(NS(=O)(=O)c2ccc(C(C)(C)C)cc2)CC(C)(C)N1,nt,i,i,-5,nt,0,nt,nt,nt,nt,nt
CCc1ccc([C@@H]2CC=C(C(=O)O)[C@H](c3ccc(Cl)cc3)N2S(=O)(=O)c2ccc(C)cc2)cc1,nt,nt,nt,-6,nt,nt,nt,nt,nt,nt,nt
Cc1cc(C)cc(OCC(O)CN2CCC(CN3C(=O)c4cccc5cccc(c45)C3=O)CC2)c1 (stereo not given),nt,9*,i,-48,12,-36,128*,0.38,i,99%*,138%*
COC(=O)CSc1nc(N2CCCCC2)c2c(c1C#N)CCCC2,-0.85,i,i,-1,17,4,nt,nt,nt,nt,nt
Cc1ccc(-n2c(-c3ccccc3)c[n+]3c2CCc2ccccc2-3)c(C)c1,-2,15*,i,35,9,-27,98*,0.38*,nt,95%*,34%*
O=C(Nc1ccc(Br)cc1)c1ccc(F)c(S(=O)(=O)NCc2cccs2)c1,-0.17,7*,i,11,14,-18,140*,0.52,nt,92%*,130%*
Fc1ccc2[nH]c3c(NCc4ccccc4)ncnc3c2c1,nt,7*,i,-11,-36,-24,150*,0.4,i,73%*,76%*
CC(C)(CO)NC(=S)NCc1ccco1,0.76,i,i,2,6,-8,nt,nt,nt,nt,nt
N#CC1=C(N)NC(SCc2ccc(Cl)cc2)=C(C#N)C12CCCCC2,-1.8,16*,i,nt,29,-18,151*,0.38*,nt,121%*,185%*
COc1ccc(/C=N/NC(=O)c2cccc(COCC(F)(F)C(F)F)c2)cc1,-0.81,i,i,116,19,-5,nt,nt,nt,nt,nt
